# Assay outcomes as filed in PubChem BioAssay.
# V1aR counter: activates human V1a receptor in oxytocin agonist counter-screen; P37288; CHO-V1R cells, Fluo-8 calcium fluorescence, agonist mode; 0% DMSO, 100% 3 nM vasopressin; activation, % at 3 µM; 0.25% of 320,000 active; AID 2797;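 active = activation above the mean activation of all tested compounds plus 3 SD, per screening run, cut at about 20% in these data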;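 note: signal is peak over basal fluorescence ratio across a 100 second FLIPR read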
# Target sequence (P37288 whole entry, looked up): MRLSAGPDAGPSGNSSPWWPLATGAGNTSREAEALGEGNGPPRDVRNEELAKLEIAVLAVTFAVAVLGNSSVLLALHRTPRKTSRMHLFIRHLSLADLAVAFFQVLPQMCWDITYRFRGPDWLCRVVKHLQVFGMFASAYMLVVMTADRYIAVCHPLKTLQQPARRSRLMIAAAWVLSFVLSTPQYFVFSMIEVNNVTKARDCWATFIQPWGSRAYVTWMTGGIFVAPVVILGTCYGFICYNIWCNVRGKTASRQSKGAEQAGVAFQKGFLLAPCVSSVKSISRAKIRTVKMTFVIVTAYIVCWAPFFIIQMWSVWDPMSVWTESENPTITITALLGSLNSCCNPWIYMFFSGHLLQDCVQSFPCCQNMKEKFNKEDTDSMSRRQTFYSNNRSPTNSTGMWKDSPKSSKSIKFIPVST
# OXTR ag: activates the human oxytocin receptor. P30559. CHO-OTR cells, Fluo-8 calcium fluorescence; normalized: DMSO 0%, oxytocin 100%. activation, % at 3 µM. 0.32% of 320,000 active;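 active = activation above the mean of all tested compounds plus 3 SD, cutoff set per screening run, cut at about 20% in these data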;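 note: peak over basal fluorescence ratio from a 100 s FLIPR kinetic read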
# Target sequence (P30559 whole entry, looked up): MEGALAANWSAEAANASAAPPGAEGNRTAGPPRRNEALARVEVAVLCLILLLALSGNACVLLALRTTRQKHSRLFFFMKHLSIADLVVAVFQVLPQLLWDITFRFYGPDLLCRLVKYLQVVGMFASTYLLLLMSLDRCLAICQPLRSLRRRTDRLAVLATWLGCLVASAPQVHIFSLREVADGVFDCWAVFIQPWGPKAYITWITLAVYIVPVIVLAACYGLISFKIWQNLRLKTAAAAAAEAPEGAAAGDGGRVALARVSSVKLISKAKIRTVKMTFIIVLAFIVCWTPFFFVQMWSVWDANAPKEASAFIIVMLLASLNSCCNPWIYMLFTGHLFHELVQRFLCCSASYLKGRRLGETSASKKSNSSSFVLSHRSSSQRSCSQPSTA
# TAAR1 ag: human TAAR1 agonism. Q96RJ0. CHO RD-HGA16 TAAR1, Fluo-8 calcium fluorescence; vehicle wells 0%, saturating PEA agonist 100%. activation, % at 3 µM. 0.99% of 360,000 active;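 active = activation above the mean activation of all test compounds in the run plus 3 SD, cut at about 38% in these data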
#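 System: CHO-derived RD-HGA16 cells with stable Gα16 and human TAAR1 / Times: 17-24 h plating, Fluo-8 75 min 37 °C, 30 min RT / Technique: calcium-sensitive Fluo-8 signal, excitation 470-495, emission 515-575 nm / Measure: % activation relative to PEA EC100 response / Benchmarks: DMSO and PEA EC100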
# OXTR potentiator: potentiates the human oxytocin receptor response; AID 2445; 0.061% of 320,000 active; CHO-OTR cells, Fluo-8 calcium fluorescence, potentiator mode; 0% = oxytocin EC15, 100% = EC100; activation, % at 3 µM; P30559;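 active = activation above that plate's cutoff, the mean activation of tested compounds plus 3 SD, cut at about 6.6% in these data, passing the limit was not always enough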;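 note: 100% uses oxytocin at 75 nM as the full agonist control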
#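 Material: human OTR in CHO cells. Compound: 3.0 µM, one dose. Timing: compound 6 min at room temperature before oxytocin, 100 s read. Evaluation: % activation of max/min ratio relative to oxytocin controls. Replication: single well per compound, singlicate. Signal: Fluo-8 calcium dye fluorescence.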
# TAAR1 antagonist: human TAAR1 antagonism | Q96RJ0 | CHO RD-HGA16 TAAR1, Fluo-8 calcium fluorescence, antagonist | inhibition, % at 3 µM | 1.5% of 360,000 active;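 active = inhibition above a per-plate cutoff, the mean inhibition of test compounds on that plate plus 3 SD, cut at about 49% in these data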;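 note: 0% = DMSO plus EC80 beta-PEA response and 100% = DMSO alone without agonist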
#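 Test system – hTAAR1-expressing CHO RD-HGA16 cells, Gα16-coupled · Reagent – β-PEA at EC80 concentration, post-compound challenge · Compound dosing – 3 µM, single point · Timing – 140 s kinetic read after compound, 140 s after agonist · Detection – Fluo-8 intracellular calcium dye fluorescence, real-time kinetic reads · Control set – DMSO and EC80 PEA controls · Repeats – n of 1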
# nonsel antag count: counter-screen for TAAR1 antagonists: nonselective antagonists. inhibition, % at 3 µM. 77% of 2,400 active. shares compounds with TAAR1 antagonist. AID 651780. counterscreen cell line, calcium fluorescence, antagonist mode; in the data active = inhibition above about 22%;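 note: CHO-Ga16 host cells stimulated with ATP at an EC80 level; 0% = agonist EC80 plus vehicle and 100% = vehicle without agonist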
# TAAR1 antag conf: human TAAR1 antagonism, confirmed; 40% of 2,400 active; inhibition, % at 3 µM; AID 651785; TAAR1-expressing cells, fluorescence antagonist read-out; shares compounds with TAAR1 antagonist; in the data active = inhibition above about 49%;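 note: CHO-Ga16 host cells challenged with agonist PEA near its EC80; 0% = agonist at EC80 plus vehicle and 100% = vehicle with no agonist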
# Ga16 ag counter: nonselective Ga16 agonism, counter-screen; Ga16-expressing cells, calcium fluorescence, agonist counterscreen; shares compounds with TAAR1 antagonist; 18% of 2,400 active; activation, % at 3 µM; AID 651953; in the data active = activation above about 12%;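 note: 0% = vehicle wells and 100% = saturating stimulus response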
# TAAR1 ag counter: TAAR1 agonism, antagonist counter-screen; activation, % at 3 µM; hTAAR1 cell line, fluorescence activation, agonist mode; shares compounds with TAAR1 antagonist; 2% of 2,400 active; in the data active = activation above about 37%;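 note: CHO cells stably expressing TAAR1 with calcium dye readout; 0% = DMSO vehicle and 100% = full agonist response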
# An asterisk follows results filed as active; . = not tested or not shown. Only some compounds are listed: those with a hit (about 2.3% of all), similar ones and a draw of the others.
SMILES,V1aR counter,OXTR ag,TAAR1 ag,OXTR potentiator,TAAR1 antagonist,nonsel antag count,TAAR1 antag conf,Ga16 ag counter,TAAR1 ag counter
CCN(CCn1cccn1)C(=O)CC1C(=O)NCCN1CC1CCCCC1 (centres undefined),0.4,0.0,3.2,-6.0,26.8,.,.,.,.
Cc1c(C(=O)N2CCN(c3ccc(F)cc3)CC2)sc2ncnc(N3CCN(c4ccccn4)CC3)c12,1.7,-2.0,9.6,-16.5,70.0*,29.3*,47.2,9.3,7.7
NCCN1C(=O)c2ccccc2C1(O)c1ccc(Cl)cc1 (centres undefined),.,.,2.7,.,-8.6,.,.,.,.
CC(=O)c1cccc(NC(=O)C(C)Sc2nnc3ccccn23)c1 (centres undefined),.,.,0.6,.,11.5,.,.,.,.
O=C(Nc1nc(-c2cc(F)ccc2F)cs1)c1cccc(N2C(=O)CCC2=O)c1,5.8,6.8,28.7,-22.0,74.9*,47.6*,59.5*,21.7*,18.0
CCc1nc2ccc(C(=O)NCc3ccc4c(c3)OCO4)cn2c1N(C)CCC(C)C,.,.,4.8,.,67.3*,7.4,27.1,4.8,7.1
CCN(CC)S(=O)(=O)c1ccc2nc(NC(=O)c3cccs3)sc2c1,6.2,8.1,37.1,-21.8,62.7*,18.5,36.6,9.6,17.0
CCCCNCc1cc2ccccc2o1,0.6,0.9,1.6,-6.6,103.5*,-1.8,-0.6,7.1,17.6
COc1ccc(-n2nc(C(=O)NCC(=O)N3CCC(C)CC3)c3ccccc3c2=O)cc1Cl,-0.3,-2.0,3.4,-0.9,48.6*,17.3,34.7,5.4,1.5
OC[C@@H]1CN(Cc2ccc(F)cc2)C[C@H](n2cnc3c(N4CCN(c5ccccc5)CC4)ncnc32)O1,.,.,10.3,.,64.3*,35.6*,54.7*,18.1*,20.4
COc1ccc(S(=O)(=O)N2CCCC2CNC(=O)C(=O)NCc2ccc(C)cc2)cc1 (centres undefined),0.9,-0.3,2.4,4.2,-14.7,.,.,.,.
CC(=NNC(=O)c1ccncc1)c1ccccc1O,.,.,2.5,.,1.7,.,.,.,.
CC(=O)c1ccc(NC(=O)COc2ccccc2C(=O)Nc2ccccc2)cc1,7.0,8.6,11.8,-14.0,73.3*,45.0*,67.1*,14.6*,11.2
COc1ccc(CC(=O)OCC(=O)Nc2ccc(Cl)c(S(=O)(=O)N(C)C)c2)cc1,6.0,5.7,5.3,-11.0,12.0,.,.,.,.
COc1cccc(/C=N/N2CCN(C3c4ccccc4-c4ccccc43)CC2)c1O,-0.4,-0.3,0.0,-5.4,-54.5,.,.,.,.
COC(=O)c1sc(NC(=S)NC(=O)c2ccccc2)nc1C,-0.1,-1.2,12.2,-1.0,-16.6,.,.,.,.
COc1ccc(NC(=O)CN(C)C(=O)C2=NN(c3ccccc3)C(=O)CC2)cc1,-0.8,0.2,0.9,-0.3,-5.4,.,.,.,.
CCN(CC(=O)Nc1ccccc1OC)C(=O)c1cc(-c2ccccc2)nn1-c1ccccc1,-0.2,-2.2,2.4,-9.7,60.6*,21.2,32.1,6.9,-0.6
O=C(COC(=O)c1cc(=O)[nH]c2ccccc12)NCc1cccs1,0.7,-0.2,0.7,0.2,-15.3,.,.,.,.
COc1ccc(-c2cc(-c3ccc(O)cc3)nc(N)c2C#N)cc1OC,-0.1,-0.3,13.4,1.9,50.4*,26.2*,46.2,7.7,14.6
O=C(CSc1nc(-c2ccccc2)cs1)NC(=O)NCc1ccco1,0.8,-2.4,7.2,-4.2,54.0*,30.0*,41.5,5.2,1.8
COc1ccc(Cl)c2sc(NC(=O)C3=COCCO3)nc12,2.3,3.8,10.3,-14.9,-17.5,.,.,.,.
C[C@@H](NC(=O)[C@@H]1CCCN1C(=O)[C@@H]1CCCN1C(=O)c1ccccc1)c1ccccc1,.,.,-0.2,.,-16.1,.,.,.,.
CC(C)(C)c1ccc(OCc2ccc(C(=O)Nc3cccnc3)o2)cc1,6.7,5.5,9.1,-10.8,75.0*,49.7*,60.9*,11.3,12.2
CCCCNc1cccc2c1S(=O)(=O)N[C@H](C)CO2,.,.,1.0,.,8.4,.,.,.,.
SMILES,V1aR counter,OXTR ag,TAAR1 ag,OXTR potentiator,TAAR1 antagonist,nonsel antag count,TAAR1 antag conf,Ga16 ag counter,TAAR1 ag counter
Fc1ccc(-c2cn3cc(C(F)(F)F)cc(Cl)c3n2)cc1,-1.4,-1.9,8.7,-1.2,9.1,.,.,.,.
CCC(C)[C@H]1CNC(=O)C(=O)N1CCc1cccc(F)c1 (some centres undefined),.,.,2.8,.,2.9,.,.,.,.
CC(=O)c1ccc(NC(=O)c2ccc(S(=O)(=O)c3ccccc3)cc2)cc1,6.7,6.6,20.6,-9.0,69.4*,38.7*,61.1*,12.4*,15.7
Cc1nccc(-c2cc(-c3ccc(Cl)cc3Cl)no2)n1,1.4,-2.4,6.0,-6.7,-51.2,.,.,.,.
Cc1ccc(C)c(NC(=O)COc2cccc3c2CCN(Cc2ccccc2)C3=O)c1,-0.5,-1.6,8.4,-2.0,62.7*,27.3*,38.5,4.6,1.5
COc1ccc(-c2ccc3c(n2)CCCN3S(=O)(=O)c2ccc(F)cc2)cc1,.,.,2.2,.,5.0,.,.,.,.
O=C(NC(=S)Nc1ccccc1F)C1CCCCC1,-1.0,-0.6,1.1,-9.3,-20.6,.,.,.,.
CCN(c1ccccc1)S(=O)(=O)c1ccc(OC)c(NC(=O)Cc2ccc(F)cc2)c1,4.2,2.7,-1.4,-12.3,103.6*,8.3,3.1,2.2,0.4
O=C(Nc1cccc(NC(=O)c2ccc(-c3cccc(Br)c3)o2)c1)c1ccco1,0.7,-0.1,16.2,-6.5,52.1*,25.4*,47.6,7.8,5.3
CC/C(=C(/CC)c1ccc(O)cc1)c1ccc(O)cc1,1.8,-0.9,0.3,-5.6,56.9*,23.2*,37.4,3.9,11.5
C=CC[C@@H](CC(=O)N(CCO)Cc1ccccc1)C(=O)N[C@H](COC(=O)[C@@H](CC=C)Cc1ccc(F)cc1)Cc1ccccc1,3.5,7.5,11.3,-11.1,75.5*,27.2*,47.7,7.4,7.3
CC(C)(C)c1ccc(C(=O)OCCNC(=O)c2c(Cl)nc3ccccn23)cc1,7.3,0.1,26.1,-12.9,73.2*,29.3*,48.4,10.3,15.3
Cc1ccc2nc(CN(C)C(=O)[C@H](CCc3ccccc3)NC(=O)[C@H]3O[C@@H](n4cnc5c(N)ncnc54)[C@H](O)[C@@H]3O)[nH]c2c1,.,.,0.6,.,11.9,.,.,.,.
CCSc1ccc2c(c1)N(CCCN1CCN(C)CC1)c1ccccc1S2,2.6,8.9,11.6,-5.3,34.7,.,.,.,.
